In ChEMBL document CHEMBL3526116, “Toxicological evaluation of acyl glucuronides of nonsteroidal anti-inflammatory drugs using human embryonic kidney 293 cells stably expressing human UDP-glucuronosyltransferase and human hepatocytes” (Drug Metab Dispos, 2011):

Legend:
[1] = system: HEK293; assay: Cytotoxicity against HEK293 cells expressing UGT assessed as decrease in cell viability at 1 mM measured up to 72 hrs by MTT assay; format: ADME, cell-based; settings: human, hek293, 72 h, 1000 µM
In short: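 Mock and UGT1A3/UGT1A4 stable HEK293 cells given drug for up to 72 h; viability measured by WST-8-based MTT assay.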

[2] = system: Hepatocyte; assay: Cellular uptake in human hepatocytes at 1 mM measured at 6 hrs by LC-MS/MS analysis in presence of acyl glucuronidation inhibitor (-)-borneol; format: ADME, cell-based; settings: 1000 µM
In short: (§1)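 Cryopreserved pooled human hepatocytes on collagen-coated wells, 2 × 10^5 cells/well in HCM medium with 0.5% FBS, preincubated 30 min with or without 1 mM (-)-borneol, then drug for 6 h; DMSO ≤0.2% final. Parent drug in cell fraction measured by LC-MS/MS after methanol/acetic acid extraction. Mean ± SD of triplicates.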

[3] = system: HEK293; assay: Cytotoxicity against mock transfected HEK293 cells assessed as decrease in cell viability at 1 mM by MTT assay; format: cell-based; settings: human, hek293, 1000 µM; TDE = time-dependent effect
[4] = system: Hepatocyte; assay: Cytotoxicity against human hepatocytes assessed as decrease in cell viability at 1 mM measured at 6 hrs […] in presence of acyl glucuronidation inhibitor (-)-borneol; format: cell-based; settings: 1000 µM
[5] = system: HEK293; assay: Cytotoxicity against HEK293 cells expressing UGT1A3 assessed as decrease in cell viability by measuring intracellular ATP content at 1 mM by CellTiter-Glo luminescent assay; format: ADME, cell-based; settings: human, hek293, 1000 µM; TDE = time-dependent effect
In short: (§2)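 UGT1A3 or UGT1A4 stable HEK293 cells, 2 x 10^4 cells/well in 0.1 mL DMEM with 0.5% FBS, drug for 6, 12 or 24 h. Viability from intracellular ATP via CellTiter-Glo luminescence, expressed as percent of control cells. Mean ± SD of triplicates.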

[6] = molecular target: T1, UDP-glucuronosyltransferase 1A3 (Homo sapiens, UniProt P35503); assay: Activity of human UGT1A3 expressed in HEK293 cells assessed as enzyme-mediated ibuprofen acyl-beta-D-glucuronide formation at 1 mM measured at 24 hrs by LC-MS/MS analysis; format: ADME, cell-based; settings: hek293, 24 h, 1000 µM
T1 sequence (P35503 whole entry): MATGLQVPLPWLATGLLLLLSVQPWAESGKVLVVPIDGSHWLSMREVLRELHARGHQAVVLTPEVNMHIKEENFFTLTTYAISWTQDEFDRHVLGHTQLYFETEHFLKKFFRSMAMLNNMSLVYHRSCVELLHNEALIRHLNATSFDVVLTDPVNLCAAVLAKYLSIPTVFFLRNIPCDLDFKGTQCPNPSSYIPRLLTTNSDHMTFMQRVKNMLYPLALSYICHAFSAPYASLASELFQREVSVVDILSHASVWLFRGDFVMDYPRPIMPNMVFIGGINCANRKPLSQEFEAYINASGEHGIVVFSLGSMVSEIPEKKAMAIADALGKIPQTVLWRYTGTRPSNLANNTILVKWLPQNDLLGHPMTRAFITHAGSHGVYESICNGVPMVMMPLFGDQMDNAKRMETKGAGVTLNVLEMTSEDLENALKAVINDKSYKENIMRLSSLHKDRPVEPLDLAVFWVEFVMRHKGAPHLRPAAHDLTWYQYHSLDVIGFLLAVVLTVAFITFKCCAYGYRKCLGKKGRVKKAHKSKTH
In short: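 HEK293 stably expressing human UGT1A3 (G418-selected), 2 x 10^5 cells/well in 1 mL DMEM with 0.5% FBS, exposed immediately to drug for 6, 12 or 24 h; DMSO ≤0.1% final. Cells and medium separated by centrifugation, cell fraction resuspended in PBS; aliquots mixed 1:1 with methanol/acetic acid (100:1), spun, supernatant analysed by LC-MS/MS. Triplicate determinations, mean ± SD.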

[7] = system: HEK293; assay: Cytotoxicity against HEK293 cells expressing UGT assessed as LDH leakage at 1 mM after 6 to 24 hrs by spectrophotometric analysis relative to total cell LDH level; format: ADME, cell-based; settings: human, hek293, 1000 µM
In short: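 Stable UGT-expressing or mock HEK293 lines in DMEM with 0.5% FBS, 2 x 10^4 cells/well, drug for 6, 12 or 24 h. LDH released into medium read at 490 nm (690 nm reference); percentage calculated against maximum release from control cells lysed with 1% Triton X-100.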

[8] = system: HEK293; assay: Cytotoxicity against HEK293 cells expressing UGT1A3 assessed as decrease in cell viability at 1 mM by MTT assay; format: ADME, cell-based; settings: human, hek293, 1000 µM; TDE = time-dependent effect
[9] = system: Hepatocyte; assay: Cytotoxicity against human hepatocytes assessed as decrease in cell viability by measuring intracellular ATP content at 1 mM measured at 6 hrs by CellTiter-Glo luminescent assay in absence of acyl glucuronidation inhibitor (-)-borneol; format: cell-based; settings: 1000 µM
In short: (§3)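 Human hepatocytes (pooled, cryopreserved), 2 × 10^4 cells/well on collagen in HCM with 0.5% FBS and 10 nM estradiol; 30-min preincubation ± 1 mM (-)-borneol, then drug 6 h. Intracellular ATP measured by CellTiter-Glo luminescence, percent of control cells. Triplicates, mean ± SD.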

[10] = system: HEK293; assay: Cytotoxicity against HEK293 cells expressing UGT1A4 assessed as decrease in cell viability at 1 mM by MTT assay; format: ADME, cell-based; settings: human, hek293, 1000 µM; TDE = time-dependent effect
[11] = system: Hepatocyte; assay: Cytotoxicity against human hepatocytes assessed as decrease in cell viability by measuring intracellular ATP content at 1 mM measured at 6 hrs by CellTiter-Glo luminescent assay in presence of acyl glucuronidation inhibitor (-)-borneol; format: cell-based; settings: 1000 µM; in short: as §3
[12] = system: Hepatocyte; assay: Cellular uptake in human hepatocytes at 1 mM measured at 6 hrs by LC-MS/MS analysis in absence of acyl glucuronidation inhibitor (-)-borneol; format: ADME, cell-based; settings: 1000 µM; in short: as §1
[13] = molecular target: T2, UDP-glucuronosyltransferase 1A4 (Homo sapiens, UniProt P22310); assay: Activity of human UGT1A4 expressed in HEK293 cells assessed as enzyme-mediated ibuprofen acyl-beta-D-glucuronide formation at 1 mM measured at 24 hrs by LC-MS/MS analysis; format: ADME, cell-based; settings: hek293, 24 h, 1000 µM
T2 sequence (P22310 whole entry): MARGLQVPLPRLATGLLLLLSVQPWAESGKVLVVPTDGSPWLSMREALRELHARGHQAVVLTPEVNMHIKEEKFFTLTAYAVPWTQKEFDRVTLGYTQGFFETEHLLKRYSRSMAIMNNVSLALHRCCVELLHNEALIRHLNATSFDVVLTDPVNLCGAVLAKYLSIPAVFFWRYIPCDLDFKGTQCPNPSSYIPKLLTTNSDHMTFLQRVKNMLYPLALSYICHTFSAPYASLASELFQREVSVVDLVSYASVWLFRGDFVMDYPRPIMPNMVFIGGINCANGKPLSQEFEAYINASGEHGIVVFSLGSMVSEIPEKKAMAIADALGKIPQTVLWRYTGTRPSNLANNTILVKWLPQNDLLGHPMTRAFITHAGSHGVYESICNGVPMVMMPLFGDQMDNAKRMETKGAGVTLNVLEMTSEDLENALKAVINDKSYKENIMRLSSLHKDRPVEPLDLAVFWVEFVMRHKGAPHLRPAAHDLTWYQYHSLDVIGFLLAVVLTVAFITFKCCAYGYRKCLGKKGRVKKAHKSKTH
In short: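 HEK293 stably expressing human UGT1A4, 2 x 10^5 cells/well in DMEM with 0.5% FBS, drug exposure 6–24 h, DMSO ≤0.1% final. Acyl glucuronide in cell fraction and medium measured by LC-MS/MS after methanol/acetic acid (100:1) precipitation and centrifugation. Triplicate determinations.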

[14] = system: HEK293; assay: Cytotoxicity against HEK293 cells expressing UGT1A4 assessed as decrease in cell viability by measuring intracellular ATP content at 1 mM by CellTiter-Glo luminescent assay; format: ADME, cell-based; settings: human, hek293, 1000 µM; TDE = time-dependent effect; in short: as §2
[15] = system: HEK293; assay: Cytotoxicity against mock transfected HEK293 cells assessed as decrease in cell viability by measuring intracellular ATP content at 1 mM by CellTiter-Glo luminescent assay; format: cell-based; settings: human, hek293, 1000 µM; TDE = time-dependent effect
In short: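 Mock-transfected HEK293 cells seeded at 2 x 10^4 cells/well in DMEM with 0.5% FBS, drug added at once and incubated 6, 12 or 24 h. Viability read either by WST-8 (CCK-8) formazan absorbance at 450 nm or by intracellular ATP luminescence (CellTiter-Glo), as percent of control cells; mean ± SD of triplicates. Final DMSO ≤0.1%.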

[16] = system: HEK293; assay: Genotoxicity in HEK293 cells expressing UGT1A3 assessed as DNA strand breaks at 1 mM after 24 hrs by comet assay; format: toxicity, cell-based; settings: human, hek293, 24 h, 1000 µM
In short: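 Alkaline comet assay: HEK/UGT1A3 cells seeded 24 h before, treated 24 h in DMEM with 0.5% FBS (vehicle 0.1% DMSO; MMS 0.1 mM positive control). Cells embedded in LMP agarose, lysed 1 h at 4°C at pH 10, unwound 30 min in NaOH/EDTA, electrophoresed 300 mA 20 min, ethidium-stained; tail moment scored on 150-180 comets over >3 experiments, median (IQR).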

Drug uptake [2]: Active | Drug metabolism [6]: metabolite_detected | Drug uptake [12]: Active | Drug metabolism [13]: metabolite_not_detected
SMILES: CC(C)Cc1ccc(C(C)C(=O)O)cc1 (stereo unspecified) [IBUPROFEN]
Activity [1]: Non-toxic | Activity [3]: tde | Activity [4]: Toxic | Activity [5]: tde | Activity [7]: < 5.4% | Activity [8]: tde | Activity [9]: Toxic | Activity [10]: tde | Activity [11]: Toxic | Activity [14]: tde | Activity [15]: tde | Activity [16]: Non-toxic
